Screening results deposited in PubChem BioAssay by Sanford-Burnham Center for Chemical Genomics.
SENP1 FRET inh: SENP1 (human) catalytic domain inhibition; Q9P0U3; recombinant SENP1 catalytic domain, CyPet-SUMO1-YPet FRET cleavage; inhibition, % at 10 µM; 360,000 tested, 0.21% active;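 active means inhibition at least 30% at 10 µM, raw YFP signal under a set limit, fluorescence ratio 0.5 to 1.5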;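 further: 0% = enzyme with DMSO and 100% = no enzyme wells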
Target sequence (Q9P0U3 419-644 limits assumed): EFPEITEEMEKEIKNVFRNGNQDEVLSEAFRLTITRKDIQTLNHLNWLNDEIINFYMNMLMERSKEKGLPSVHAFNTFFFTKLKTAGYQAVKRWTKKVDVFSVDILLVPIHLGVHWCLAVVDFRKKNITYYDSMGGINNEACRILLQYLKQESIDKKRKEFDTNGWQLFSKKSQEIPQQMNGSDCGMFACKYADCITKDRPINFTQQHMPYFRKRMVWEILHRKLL
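Test system: recombinant human SENP1 catalytic domain, His6-tagged / Medium: pH 8 Tris buffer with EDTA, NaCl, BME, BSA, NP40, catalase / Also added: SUMO1 FRET substrate flanked by Cypet and Ypet, 25 nM / Times: 50 min reaction at room temperature / Signal: FRET, CFP and YFP emission / Control set: no-enzyme low control and enzyme-plus-DMSO high control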
NR3A LBD binder: NR3A (human) ligand-binding domain modulation. AID 1259313. Tm shift relative to glycine control, % at 25 µM. 340,000 tested, 2.5% active. NR3A LBD differential scanning fluorimetry, Tm shift; 0% = protein alone, 100% = glycine-bound protein;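 active means melting temperature shift of at least 10% of the positive control shift, at one fixed dose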
MPTP block: permeability transition pore inhibition. inhibition, % at 10 µM. isolated mouse mitochondria, Ca2+ swelling absorbance, 30 min. AID 602449. 360,000 tested, 1.4% active;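 active means inhibition of 50% or more, scaled per plate between neutral and stimulator controls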;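 further: 0% = DMSO wells given calcium and 100% = 1 mM EGTA wells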
EBI2 antag: EBI2 (human) antagonism | P32249 | EBI2 beta-arrestin recruitment, luminescence, 7a,25-OHC stimulated | inhibition, % at 5 µM | 360,000 tested, 0.81% active | AID 651636; in the data active means inhibition above about 38%;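 further: enzyme fragment complementation signal reports receptor beta-arrestin coupling in cells; 0% = agonist plus DMSO wells and 100% = wells without agonist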
Target sequence (P32249 whole entry, looked up, the tested form may be a part): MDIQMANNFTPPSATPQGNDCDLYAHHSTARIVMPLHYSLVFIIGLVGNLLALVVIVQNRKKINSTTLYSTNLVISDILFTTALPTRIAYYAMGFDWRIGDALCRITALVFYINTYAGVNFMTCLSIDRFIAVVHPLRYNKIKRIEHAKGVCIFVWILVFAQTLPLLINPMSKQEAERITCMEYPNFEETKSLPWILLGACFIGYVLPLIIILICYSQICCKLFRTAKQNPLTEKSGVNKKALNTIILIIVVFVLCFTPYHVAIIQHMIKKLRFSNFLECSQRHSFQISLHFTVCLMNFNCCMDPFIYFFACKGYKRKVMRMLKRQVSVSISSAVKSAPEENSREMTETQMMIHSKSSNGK
Numbers without * were called inactive; nt = no result given. Rows were chosen to be rich in hits. Some 4.4% of all compounds tested hit in one or more screens of this group.

SMILES | SENP1 FRET inh | NR3A LBD binder | MPTP block | EBI2 antag
CC(C)c1nc2sc3c(=O)[nH]cnc3c2c2c1CCC2 | -8 | 1 | 8 | 3
CC(C)CCNC(=O)NC(=O)COC(=O)/C=C/c1cnc2ccccc2n1 | 3 | 11* | 3 | 8
Cc1ccc(C(=O)N/N=C/c2c[nH]c3ccccc23)o1 | -2 | 0 | -2 | 1
CC(=O)c1cc2c(cc1NC(=O)CN1Cc3ccccc3C1=O)OCO2 | 0 | 12* | -2 | 4
Cc1c(C(=O)Nc2cccc(Cl)c2)c2ccccn2c1CCc1ccncc1 | -33 | -7 | 25 | 14
O=C(Cc1ccc(Cl)cc1)Nc1cccc(C(=O)Nc2ccccc2C(=O)O)c1 | 2 | 13* | 0 | 7
C[C@H](CO)N1C[C@H](C)[C@@H](CN(C)C(=O)Nc2ccccc2)Oc2c(NC(=O)Nc3ccccc3)cccc2C1=O | 2 | -13 | -2 | -4
CC(OC(=O)c1ccccc1O)C(=O)Nc1cccc(Cl)c1 (stereo unspecified) | 2 | -3 | 1 | 1
COc1ccc(-c2nc(SCC(=O)Nc3cccc(S(N)(=O)=O)c3)n[nH]2)cc1 | 2 | 11* | -2 | -2
Cc1ccc(C(=O)N2CCOCC2)cc1S(=O)(=O)N1CCCC1 | 2 | 11* | -3 | -3
CCN(C[C@H]1N[C@@](C)(C(=O)OC)[C@H]2C(=O)N(Cc3ccccc3)C(=O)[C@@H]12)C(=O)NC(C)C | 1 | 14* | -4 | -15
O=C(Nc1ccc(-c2nc3ccccc3[nH]2)cc1)c1ccccc1NS(=O)(=O)c1ccc(F)cc1 | -4 | 30* | 50 | -3
COc1ccc(/C=N/NC(=O)c2ccc(O)cc2O)cc1CSc1ccccn1 | 3 | 21* | -1 | -5
COc1ccc(OC)c(NC(=O)c2cc3oc4ccccc4c3cc2O)c1 | -27 | 130* | 12 | 12
CCOC(=O)c1cc(-c2csc(Nc3c(C)cc(C)cc3C)n2)on1 | 1 | 0 | 3 | 9
O=C(COc1ccc(Cl)cc1Cl)Nc1ccc(C(=O)Nc2ccccc2C(=O)O)cc1 | 1 | 16* | 1 | -11
COc1cc2c(cc1OC)C(c1ccc(Cl)cc1)=NCC2 | 2 | 1 | 2 | 6
NS(=O)(=O)c1ccc(NC(=S)N2CCN(Cc3ccc(Cl)c(Cl)c3)CC2)cc1 | 3 | 25* | -1 | 1
O=C(CCc1c[nH]c2ccccc12)NCCc1ccccc1 | 0 | -10 | 1 | 7
CCOC(=O)C1=C(COC(=O)CC(C)c2ccccc2)NC(=O)NC1C (stereo unspecified) | 1 | 2 | -1 | -2
CC(C)CC1NC(=O)N(CC(=O)Nc2ccc(OC(F)F)cc2)C1=O (stereo unspecified) | 0 | 27* | 0 | -7
Cn1c(/C=C/c2ccc(Cl)cc2)c([N+](=O)[O-])c(=O)n(C)c1=O | 34* | 0 | 0 | 9
CCCS(=O)(=O)NC(=O)C1(C)CCCN(C(=O)c2cc(C(C)(C)C)nn2C)C1 (stereo unspecified) | 2 | nt | -1 | -6
CCc1nc(Nc2cccc(O)c2)c2oc3ccccc3c2n1 | 1 | 21* | 3 | -14
COc1cccc(/C=C2\N=C3CCCCCN3C2=O)c1 | 2 | 2 | 1 | -2
SMILES | SENP1 FRET inh | NR3A LBD binder | MPTP block | EBI2 antag
O=C(Nc1ccc2c(c1)oc1ccccc12)c1ccc2c(c1)OCO2 | 0 | 25* | 6 | 12
CC(C)Oc1cccc(C(=O)NC(=S)Nc2ccccc2N2CCOCC2)c1 | 3 | 20* | -1 | 23
C[C@@H]1CN([C@@H](C)CO)C(=O)CCCn2nncc2CO[C@@H]1CN(C)C(=O)Nc1ccccc1C(F)(F)F | -3 | nt | 0 | -6
COc1cccc(-c2noc(CCC(=O)NC3CCCC3)n2)c1 | 0 | -1 | -1 | -5
Cc1ccc(S(=O)(=O)Nc2ccc(C(=O)NCc3ccccn3)cc2)cc1 | 1 | 13* | 2 | 9
O=C(c1ccccc1NS(=O)(=O)c1ccc(F)cc1)N1CCCCC1 | 0 | 1 | 0 | -5
CCCc1cc(=O)n2[nH]c(C)c(-c3ccccc3)c2n1 | -1 | 1 | -5 | 9
COc1ccc(-c2nc(CCl)cs2)cc1 | 2 | 0 | -1 | 3
O=C(Nc1ccc(O)cc1)c1ccc(NC(=O)c2cccs2)cc1 | 1 | 28* | -1 | -1
CC(C)CCNC(=O)CCc1nnc2n(CCCOC(C)C)c(=O)c3ccccc3n12 | 1 | -2 | 0 | -8
CCN(CC)S(=O)(=O)c1ccc(N/N=C/c2cc(OC)ccc2O)nc1 | -1 | 24* | 4 | 5
COc1ccc(S(=O)(=O)N2CCc3ccccc32)cc1C(=O)OCc1nnc(-c2ccccc2)o1 | 3 | 0 | 0 | 1
CC(C)(C)OC(=O)N1CCc2onc(-c3ccccc3[N+](=O)[O-])c2C1=O | 0 | nt | 0 | -6
CCOc1ccccc1CN1CCNC(=O)C1CC(=O)N(C)CCc1cnn(C)c1 (stereo unspecified) | -4 | 1 | -2 | -2
O=C(N/N=C/c1cc(Br)cs1)c1c[nH]c2ccccc12 | -2 | 38* | 10 | 8
Cc1ccc(C(=O)Nc2ccc(S(=O)(=O)N3CCCC3)cc2)cc1 | 1 | 7 | -1 | 8
CC(=O)c1ccc(NS(=O)(=O)c2ccc(N/C=C/C(=O)c3ccc(F)cc3)cc2)cc1 | -59 | 16* | 16 | -3
O=C(NCCSc1ccccc1)c1ccc(CN2CCOCC2)cc1 | -1 | -2 | 1 | 3
Cc1cccc(-n2ncc3c2CCCC3NC(=O)c2cccs2)c1C (stereo unspecified) | 2 | nt | 10 | -3
CCCCCCCOC(=O)c1nc(Cl)c(Cl)c(N)c1Cl | 1 | 2 | -2 | 5
COc1ccc(-c2csc(-c3ccc(O)cc3)n2)cc1 | 2 | 24* | 10 | 21
C#CCOCCOCCOCCNc1nc(N2CCN(C(=O)CCCCCCCCCCNC(=O)[C@H]([C@@H](C)CC)n3cc(CCCCCN)nn3)CC2)nc(N2CCN(C(=O)CCCCCCCCCCNC(=O)[C@H]([C@@H](C)CC)n3cc(CCCCN=C(N)N)nn3)CC2)n1 | 1 | nt | -15 | 4
COc1ccc2nc(NC(=O)c3sc4nc(C)cc(C)c4c3N)sc2c1 | -38 | 28* | 4 | -5
CCOC(=O)C(C)Sc1nc2c(c(=O)[nH]c(=O)n2C)n1C/C=C(/C)Cl (stereo unspecified) | 1 | 11* | -3 | -1
C[C@H](CO)N1C[C@H](C)[C@@H](CN(C)S(=O)(=O)c2ccccc2)Oc2ccc(NC(=O)Nc3ccc(C(F)(F)F)cc3)cc2C1=O | 2 | 23* | 1 | 10
COc1ccc(NC(=O)c2cc(-c3ccccc3OC)on2)cc1 | 0 | -9 | 0 | 9
Cc1ccc(C)c(S(=O)(=O)NC(C)C(=O)Nc2ccc(-c3nc4ccccc4s3)cc2)c1 (stereo unspecified) | -2 | 25* | 5 | 21
O=C(c1nc2ccccn2c1CNCCOc1cccnc1)N1CCOCC1 | 0 | 0 | -1 | -3
O=C(Cc1cn(Cc2cccc(Cl)c2)c2ccccc12)N1CCCCCC1 | 0 | 17* | -20 | 9
Cc1ccc(NC(=O)COC(=O)C2CCN(c3ccc(C(F)(F)F)cn3)CC2)cc1C | -2 | 12* | 0 | -3
